Measurements pooled from the literature.
Each line is one published result; the experiments were not run side by side.
Cell line: HeLa
Read-out: cell growth or viability

With `CN1CCc2c(c3ccccc3n2Cc2ccc(C(=O)NO)cc2)C1` the IC50 was 17.6 µM (CCK-8; 48 h).
The IC50 of `Cc1cc2c(cc1C)[n+](Cc1cc(OCCC(C)C)c3ccccc3c1OCCC(C)C)cn2CCC(C)C` is reported as 8.9 µM (MTT; 24 h).
`O=C(Cn1cc(COc2ncnc3[nH]cnc23)nn1)Nc1ccc(O)cc1` has an IC50 of 17.6 µM (MTT).
`CC(C)CCn1c[n+](CC(=O)c2cc(OC(C)C)c3ccccc3c2OC(C)C)c2ccccc21` gave an IC50 of 12.9 µM (MTT; 24 h).
The IC50 of `COc1cccc(Nc2nc(-c3ccncc3)nc3c2CNCC3)c1` is reported as 23.2 µM (MTT).
The IC50 of `CC(C)CCOc1cc(C[n+]2cn(CCC(C)C)c3cc(Br)c(Br)cc32)c(OCCC(C)C)c2ccccc12` is reported as 7.2 µM (MTT; 24 h).
The IC50 of `Cc1ccc(NC(=O)Cn2cc(COc3ncnc4[nH]cnc34)nn2)c(C)c1` is reported as 21.4 µM (MTT).
`CCC(=CCc1c(O)cc2c(c1O)C(=O)CC(c1ccc(O)cc1)O2)CC` (stereo in doubt) has an IC50 of 19.1 µM (MTT).
With `CN(C)C1CCc2[nH]c3c(C(N)=O)ccc(-c4ccccc4Cl)c3c2C1` (stereo not shown) the IC50 was 0.19 µM.
`CC(C)CCOc1cc(C(=O)C[n+]2cn(Cc3ccccc3)c3ccccc32)c(OCCC(C)C)c2ccccc12` gave an IC50 of 14.8 µM (MTT; 24 h).
With `COc1cc([C@@H]2c3cc4c(cc3[C@@H](O[C@@H]3O[C@@H]5CO[C@@H](C)O[C@H]5[C@H](O)[C@H]3O)[C@H]3COC(=O)[C@H]23)OCO4)cc(OC)c1O` the IC50 was 3.9 µM (MTT; 48 h).
`Cc1sc2c(c1C)C(c1ccc(Cl)cc1)=N[C@@H](CC(=O)NCCCCNC(=O)COc1cccc3c1C(=O)N(C1CCC(=O)NC1=O)C3=O)c1nnc(C)n1-2` (stereo partly shown) has an IC50 of greater than 10 µM (CCK-8; 72 h).
`CC(C)CCOc1cc(C[n+]2cn(CCC(C)C)c3cc(-c4ccccc4)c(-c4ccccc4)cc32)c(OCCC(C)C)c2ccccc12` has an IC50 of 11.2 µM (MTT; 24 h).
The IC50 of `CNC(=S)N/N=C/c1cccc2cc3ccccc3nc12` is reported as 21.8 µM (MTT; 48 h).
`CN1C(=O)C(=O)c2cc3c(c4c2c1cc1ccccc14)OCO3` has an IC50 of 56.9 µM (MTT; 75 h).
`COc1ccc(-c2n(CCC(C)C)c3ccccc3[n+]2Cc2cc(OCCC(C)C)c3ccccc3c2OCCC(C)C)cc1` has an IC50 of 10.9 µM (MTT; 24 h).
The IC50 of `CCCNC(=S)N/N=C/c1cccc2cc3ccccc3nc12` is reported as 36.2 µM (MTT; 48 h).
`COc1cc(C(=O)C[n+]2cn(CCC(C)C)c3ccccc32)c(OC)c2ccccc12` gave an IC50 of 17 µM (MTT; 24 h).
For `CN(C)c1ccc(Nc2nc(-c3ccncc3)nc3c2CC(N)CC3)cc1` (stereo not shown), the IC50 was 38.2 µM (MTT).
`CSc1ccccc1-c1cc(C(N)=O)c2[nH]c3c(c2c1)CC(N)CC3` (stereo not shown) gave an IC50 of 1.46 µM.
For `CCC(=CCc1c(O)cc2c(c1O)C(=O)C[C@@H](c1ccccc1O)O2)CC`, the IC50 was 51.3 µM (MTT; 48 h).
With `Fc1ccccc1Nc1nc(-c2ccncc2)nc2c1CNCC2` the IC50 was greater than 100 µM (MTT).
`COC(C)c1n(CCC(C)C)c2ccccc2[n+]1Cc1cc(OCCC(C)C)c2ccccc2c1OCCC(C)C` (stereo not shown) gave an IC50 of 5.7 µM (MTT; 24 h).
`COc1ccc(CNC(=O)Cn2cc(COc3ncnc4[nH]cnc34)nn2)cc1` has an IC50 of 29.6 µM (MTT).
The IC50 of `COc1cccc2c1C(=O)c1c(O)c3c(c(O)c1C2=O)C[C@@](O)(C(=O)CO)C[C@@H]3O[C@H]1C[C@H](N)[C@H](O)[C@H](C)O1` is reported as 0.2 µM (MTT; 48 h).
The IC50 of `O=C(Cn1cc(COc2ncnc3[nH]cnc23)nn1)Nc1ccc([N+](=O)[O-])cc1` is reported as 10.4 µM (MTT).
`COc1cccc(NC(=S)N/N=C/c2cccc3cc4ccccc4nc23)c1` gave an IC50 of 46.8 µM (MTT; 48 h).
For `CN(C)C(=S)[N-]N=C(c1ccccn1)c1ccccn1.[O]=[V+]=[O]`, the IC50 was 42.9 µM (MTT; 48 h).
